Sequences and labels used below:
B1: Osa-1-4 twister ribozyme (parent)
chain: CCGCCUAACACUGCCAAUGCCGGUCCCAAGCCCGGAUAAAAGUGGAGGGGGCGG

The variants in the data set derive from B1. Description: self-cleavage, relative activity (ratio to wild type); higher = more cleavage; co-transcriptional. In short, it runs like this: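 For each read, cleavage status was taken from whether upstream sequence was present. The reads came from an Oryza sativa twister ribozyme of 54 nucleotides, whose DNA template was synthesised with 97 % wild-type base and 1 % of each other base at the 48 positions downstream of the cleavage site. The template was transcribed in vitro at 37 °C for 2 h with co-transcriptional self-cleavage, and the RNA was reverse-transcribed using a template-switching oligonucleotide, PCR-amplified and deep-sequenced. Relative activity is the fraction cleaved normalised to wild type.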
Regarding CCGCCUUACAGUGCCAAUGCCGGUCCCAAGCCCGGAUAAAAGUGGAGGGGGCGG [A7U C11G], the self-cleavage was found to be 0.06.

For CCGCCUUACAAUGCCAAUGCCGGUCCCAAGCCCGGAUAAAAGUGGAGGGGGCGG [A7U C11A], the self-cleavage amounted to 0.08.

Turning to CCGCCUUACAUUGCCAAUGCCGGUCCCAAGCCCGGAUAAAAGUGGAGGGGGCGG [A7U C11U], the self-cleavage was determined as 0.05.

Turning to CCGCCUGACACUGCCAAUGCCGGUCCCAAGCCCGGAAAAAAGUGGAGGGGGCGG [A7G U37A], the self-cleavage came to 0.27.

With CCGCCUGACACUGCCAAUGCCGGUCCCAAGCCCGGAGAAAAGUGGAGGGGGCGG [A7G U37G], the self-cleavage worked out at 0.58.

With CCGCCUGACACUGCCAAUGCCGGUCCCAAGCCCGGACAAAAGUGGAGGGGGCGG [A7G U37C], the self-cleavage stood at 0.46.

On to CCGCCUGACACUGCCAAUGCCGGUCCCAAGCCCGGAUAAAAGUGGAAGGGGCGG [A7G G47A], for which the self-cleavage is 0.08.

On to CCGCCUGACACUGCCAAUGCCGGUCCCAAGCCCGGAUAAAAGUGGACGGGGCGG [A7G G47C], for which the self-cleavage was 0.05.

CCGCCUGACACUGCCAAUGCCGGUCCCAAGCCCGGAUAAAAGUGGAUGGGGCGG [A7G G47U]: the self-cleavage turned out to be 0.07.

In the case of CCGCCUGACACUGCCAAGGCCGGUCCCAAGCCCGGAUAAAAGUGGAGGGGGCGG [A7G U18G], the self-cleavage was found to be 0.49.

For CCGCCUGACACUGCCAACGCCGGUCCCAAGCCCGGAUAAAAGUGGAGGGGGCGG [A7G U18C], the self-cleavage is 0.25.

As for CCGCCUGACACUGCCAAAGCCGGUCCCAAGCCCGGAUAAAAGUGGAGGGGGCGG [A7G U18A], the self-cleavage was determined as 0.38.

For CCGCCUGACACUGCCAAUGCCGGUCCCAAGCCCGGAUAAAAGUGGAGGGGGCGA [A7G G54A], the self-cleavage was 0.19.

CCGCCUGACACUGCCAAUGCCGGUCCCAAGCCCGGAUAAAAGUGGAGGGGGCGU [A7G G54U]: the self-cleavage was found to be 0.36.

For CCGCCUGACACUGCCAAUGCCGGUCCCAAGCCCGGAUAAAAGUGGAGGGGGCGC [A7G G54C], the self-cleavage worked out at 0.17.

Turning to CCGCCUUACACUGCCAAUGCCGGUCCCAAGCCUGGAUAAAAGUGGAGGGGGCGG [A7U C33U], the self-cleavage was 0.08.

CCGCCUUACACUGCCAAUGCCGGUCCCAAGCCAGGAUAAAAGUGGAGGGGGCGG [A7U C33A]: the self-cleavage turned out to be 0.03.

Regarding CCGCCUUACACUGCCAAUGCCGGUCCCAAGCCGGGAUAAAAGUGGAGGGGGCGG [A7U C33G], the self-cleavage stood at 0.03.

Regarding CCGCCUGACACUGCCAAUGCCGGUCCCAAGCCCGGAUAAAAAUGGAGGGGGCGG [A7G G42A], the self-cleavage stood at 0.13.

CCGCCUGACACUGCCAAUGCCGGUCCCAAGCCCGGAUAAAAUUGGAGGGGGCGG [A7G G42U]: the self-cleavage came out at 0.05.

As to CCGCCUGACACUGCCAAUGCCGGUCCCAAGCCCGGAUAAAACUGGAGGGGGCGG [A7G G42C], the self-cleavage is 0.08.

With CCGCCUGACACUGCCAAUGCCGGUCCCAAGCCCGGAUAAAAGUGUAGGGGGCGG [A7G G45U], the self-cleavage came out at 0.05.

As to CCGCCUGACACUGCCAAUGCCGGUCCCAAGCCCGGAUAAAAGUGCAGGGGGCGG [A7G G45C], the self-cleavage was found to be 0.04.

Take CCGCCUGACACUGCCAAUGCCGGUCCCAAGCCCGGAUAAAAGUGAAGGGGGCGG [A7G G45A]: the self-cleavage was 0.08.

On to CCGCCUUACACUGCCAAUGCCGGUUCCAAGCCCGGAUAAAAGUGGAGGGGGCGG [A7U C25U], for which the self-cleavage amounted to 0.2.

Regarding CCGCCUUACACUGCCAAUGCCGGUACCAAGCCCGGAUAAAAGUGGAGGGGGCGG [A7U C25A], the self-cleavage stood at 0.03.

Regarding CCGCCUUACACUGCCAAUGCCGGUGCCAAGCCCGGAUAAAAGUGGAGGGGGCGG [A7U C25G], the self-cleavage was found to be 0.08.

For the variant CCGCCUGACACUGCCAAUGCCGGUCCCAAGCCCGGAUAAAAGUGGAGGCGGCGG [A7G G49C], the self-cleavage is 0.05.

CCGCCUGACACUGCCAAUGCCGGUCCCAAGCCCGGAUAAAAGUGGAGGAGGCGG [A7G G49A]: the self-cleavage amounted to 0.07.

As for CCGCCUGACACUGCCAAUGCCGGUCCCAAGCCCGGAUAAAAGUGGAGGUGGCGG [A7G G49U], the self-cleavage worked out at 0.05.

On to CCGCCUUAAACUGCCAAUGCCGGUCCCAAGCCCGGAUAAAAGUGGAGGGGGCGG [A7U C9A], for which the self-cleavage came out at 0.05.

Regarding CCGCCUUAUACUGCCAAUGCCGGUCCCAAGCCCGGAUAAAAGUGGAGGGGGCGG [A7U C9U], the self-cleavage is 0.04.

For the variant CCGCCUUAGACUGCCAAUGCCGGUCCCAAGCCCGGAUAAAAGUGGAGGGGGCGG [A7U C9G], the self-cleavage stood at 0.05.

As to CCGCCUUACACUGGCAAUGCCGGUCCCAAGCCCGGAUAAAAGUGGAGGGGGCGG [A7U C14G], the self-cleavage is 0.23.

As for CCGCCUUACACUGUCAAUGCCGGUCCCAAGCCCGGAUAAAAGUGGAGGGGGCGG [A7U C14U], the self-cleavage stood at 0.07.

As to CCGCCUUACACUGACAAUGCCGGUCCCAAGCCCGGAUAAAAGUGGAGGGGGCGG [A7U C14A], the self-cleavage came out at 0.03.

With CCGCCUUACACUGCCAAUGCCGGUCCUAAGCCCGGAUAAAAGUGGAGGGGGCGG [A7U C27U], the self-cleavage was found to be 0.06.

As to CCGCCUUACACUGCCAAUGCCGGUCCAAAGCCCGGAUAAAAGUGGAGGGGGCGG [A7U C27A], the self-cleavage amounted to 0.06.

With CCGCCUUACACUGCCAAUGCCGGUCCGAAGCCCGGAUAAAAGUGGAGGGGGCGG [A7U C27G], the self-cleavage was 0.04.

On to CCGCCUGACACUGCCAAUGCCGGUCCCAAGCCCGGAUAAAAGUGGAGUGGGCGG [A7G G48U], for which the self-cleavage amounted to 0.05.

With CCGCCUGACACUGCCAAUGCCGGUCCCAAGCCCGGAUAAAAGUGGAGAGGGCGG [A7G G48A], the self-cleavage came to 0.06.

Turning to CCGCCUGACACUGCCAAUGCCGGUCCCAAGCCCGGAUAAAAGUGGAGCGGGCGG [A7G G48C], the self-cleavage came to 0.05.

Consider CCGCCUUCCACUGCCAAUGCCGGUCCCAAGCCCGGAUAAAAGUGGAGGGGGCGG [A7U A8C], for which the self-cleavage was found to be 0.02.

Consider CCGCCUUUCACUGCCAAUGCCGGUCCCAAGCCCGGAUAAAAGUGGAGGGGGCGG [A7U A8U], for which the self-cleavage is 0.07.

On to CCGCCUUGCACUGCCAAUGCCGGUCCCAAGCCCGGAUAAAAGUGGAGGGGGCGG [A7U A8G], for which the self-cleavage came to 0.09.

As to CCGCCUUACACUGCCAAUGGCGGUCCCAAGCCCGGAUAAAAGUGGAGGGGGCGG [A7U C20G], the self-cleavage was determined as 0.11.

For the variant CCGCCUUACACUGCCAAUGUCGGUCCCAAGCCCGGAUAAAAGUGGAGGGGGCGG [A7U C20U], the self-cleavage was 0.09.

Consider CCGCCUUACACUGCCAAUGACGGUCCCAAGCCCGGAUAAAAGUGGAGGGGGCGG [A7U C20A], for which the self-cleavage is 0.06.
